HSF1 inh = HSF1 inhibition. NIH3T3-HGL HSE-luciferase, MG132-induced, luminescence 8 h; hits give low values. activity change, negative = inhibition, % at 7.5 µM (by protocol). 300,000 tested, 0.77% active. AID 2098;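 active = more than half of replicate wells show activity change below -50%, luminescence cut by over half; inconclusive = some wells, but at most half, below -50%; inactive = no replicate well below -50%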;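 note: luciferase reports HSF-1 transcriptional activity via heat shock element; 0% = median of DMSO wells and -100% = zero luminescence signal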
HSF1 activator = increases HSF-1 driven luciferase reporter signal; NIH3T3-HGL HSF-1 luciferase reporter, MG132, 8 h; 100% = twice DMSO control signal; activation, % at 9 µM; 300,000 tested, 1.7% active; AID 504408;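 active = mean replicate activation of at least 50% with a set share of replicates each reaching 50%; inconclusive = only one of those two conditions met; inactive = mean below 50% and too few replicates reaching it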;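 note: 0% = median of the neutral control wells and 100% = twice that signal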
ALR inh = inhibitors of human sulfhydryl oxidase ALR. P55789. purified ALR, DTT oxidation, H2O2 HRP-luminol luminescence. inhibition, % (concentration not given with the values). 290,000 tested, 3.8% active;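 active = mean replicate inhibition above about 79%, with every replicate also reaching it, limit read from the data; inconclusive = only one of the two criteria met; inactive = mean below limit and not every replicate reaching it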
Target sequence (P55789 whole entry, looked up): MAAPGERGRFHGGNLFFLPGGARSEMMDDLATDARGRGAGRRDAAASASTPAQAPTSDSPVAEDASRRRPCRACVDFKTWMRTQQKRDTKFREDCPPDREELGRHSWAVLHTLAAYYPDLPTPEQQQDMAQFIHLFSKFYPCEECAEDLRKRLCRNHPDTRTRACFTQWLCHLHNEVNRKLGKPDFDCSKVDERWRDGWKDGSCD
PHOSPHO1 inh = PHOSPHO1 (human) inhibition; Q8TCT1; recombinant PHOSPHO1, absorbance phosphatase assay; inhibition, % at 13.3 µM; 290,000 tested, 1.1% active; AID 1565; in the data active = inhibition above about 60%
Target sequence (Q8TCT1 whole entry, looked up): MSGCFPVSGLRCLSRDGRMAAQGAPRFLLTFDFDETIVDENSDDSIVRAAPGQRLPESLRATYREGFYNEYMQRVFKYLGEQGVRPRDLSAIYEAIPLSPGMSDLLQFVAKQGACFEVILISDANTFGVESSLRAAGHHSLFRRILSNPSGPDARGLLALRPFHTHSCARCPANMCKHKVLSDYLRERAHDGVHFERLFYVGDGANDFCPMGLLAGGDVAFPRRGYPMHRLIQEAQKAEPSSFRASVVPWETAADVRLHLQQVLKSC
AI-2 QS modul = Vibrio harveyi AI-2 quorum sensing modulation. Vibrio harveyi JMH597 AI-2 luminescence/OD600 ratio, 9 h; hits give low values; strain lacks LuxN and CqsS sensors; 0 = neutral-control median. 300,000 tested, 0.4% active. AID 2094. activity change, % at 7.5 µM; in the data active = activity change below about -75%, passing the limit was not always enough; inconclusive = no clear call, values can overlap the other calls;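 note: luminescence divided by OD600 gain over 9 h not by final OD600 alone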
HCV core dimer = HCV core protein dimerization inhibition; inhibition, % at 5 µM; 300,000 tested, 0.33% active; TR-FRET GST/Flag-core106 dimerization, 1536-well; AID 1899;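 active = inhibition above the mean of all tested compounds plus 3 SD, set per screening campaign, cut at about 45% in these data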
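System: GST-tagged and Flag-tagged HCV core protein residues 1-106 / Input: core106 proteins, GST 13.5 nM and Flag 17 nM / Buffer or medium: KF-containing HEPES buffer, pH 7.45, DTT, CHAPS, BSA / Probe or stimulus: Eu-anti-GST and XL665-anti-Flag labelled anti-tag antibodies / Schedule: 4 h, 22.5 °C incubation / Technique: TR-FRET 671 and 617 nm emission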
An asterisk follows results filed as active; ? = inconclusive; . = no result shown. An excerpt weighted towards active compounds, which were near 6.8% of everything screened.

SMILES | HSF1 inh | HSF1 activator | ALR inh | PHOSPHO1 inh | AI-2 QS modul | HCV core dimer
Cc1ccc(NC(=O)CN2C(=O)N/C(=C/c3ccco3)C2=O)cc1 | 1.8 | 3.2 | 7.7 | -5.3 | -7.6 | 53.2*
CC(C)CC(NC(=O)c1ccccc1)C(=O)OCC(=O)Nc1ccc(Br)cn1 (configuration not stated) | -6.6 | -4.0 | 98.8* | 0.1 | 37.4 | -1.4
CC(C)NC(=O)/C(C#N)=C\c1ccc(N(C)C)o1 | -7.9 | -2.4 | 97.2* | 28.3 | -11.4 | -27.8
Cc1ccnc(SCc2cc(=O)c(OC(=O)c3ccc(Cl)c([N+](=O)[O-])c3)co2)n1 | -5.3 | -6.2 | 44.9 | -20.3 | -0.4 | 0.0
CC1(C)CC(=O)C2=C(C1)c1c(ccc3ccccc13)NC2c1ccc(C(=O)O)cc1 (configuration not stated) | -11.7 | -11.1 | -12.3 | 6.9 | 23.8 | 6.7
O=C(CSC1=Nc2ccccc2C2CC=NN12)NCc1ccco1 (configuration not stated) | . | . | 98.6* | . | . | .
CC(=O)NC(c1ccccc1)c1cc(Cl)c2cccnc2c1O (configuration not stated) | -82.8* | -83.5 | -7.5 | -38.8 | 28.3 | -3.3
CCCCCN(C(=O)CSc1n[nH]c(-c2ccc(C)cc2)n1)c1c(N)n(CCCC)c(=O)[nH]c1=O | -1.2 | -2.4 | -4.7 | . | 42.6 | 2.8
O=C(N/N=C/c1cc(Br)cs1)c1ccc2c(c1)OCCO2 | 22.3 | 57.3* | 0.5 | 48.3 | 17.4 | 0.4
COc1cccc(-c2nc(CS(=O)(=O)CC(=O)NC3CCCc4ccccc43)c(C)o2)c1 (configuration not stated) | 9.1 | 10.3 | 89.4* | 9.8 | 19.2 | 9.7
COc1ccc(/C=N/Nc2ccccn2)cc1OC | 10.6 | 36.9 | 98.7* | 1.8 | 8.2 | -8.1
CC12CC(c3ccccc3O1)C(C(=O)NCc1ccccc1)C(=O)N2 (configuration not stated) | -70.8* | -75.9 | -3.4 | -17.0 | 18.3 | 7.2
O=C(O)CC(c1ccc(Br)cc1)N1Cc2ccccc2C1=O (configuration not stated) | 0.7 | -4.5 | -13.7 | 24.1 | 7.6 | -11.8
Cc1nc2ccccn2c1-c1ccnn1S(=O)(=O)c1ccc(F)cc1 | -66.7* | -70.5 | -0.3 | 28.5 | 15.3 | -1.0
Cc1cc(NC(=O)C2CC(=O)N(c3ccccc3Cl)C2)no1 (configuration not stated) | -6.0 | -1.0 | 2.7 | 14.5 | 15.2 | 1.9
Cc1ccccc1CC1(CO)CCCN(C(=O)c2ccccc2Cl)C1 (configuration not stated) | 12.1 | 54.7* | . | -3.4 | 6.6 | 4.0
OCCN1CCN(C(c2cccs2)c2ccc3cccnc3c2O)CC1 (configuration not stated) | . | . | . | 104.8* | . | .
O=C(c1ccco1)N(CCO)Cc1cc2cc3c(cc2[nH]c1=O)OCO3 | -0.9 | 15.0 | -3.8 | 32.5 | 1.6 | -2.3
Cc1ccc(NC(=O)CN2C(=O)S/C(=C\c3cccn3-c3cccc(C(=O)O)c3)C2=O)c(C)c1 | 2.8 | 6.0 | . | 102.3* | 25.8 | 23.0
CCN(CC)S(=O)(=O)c1ccc(N2CCOCC2)c(NC(=O)CC23CC4CC(CC(Br)(C4)C2)C3)c1 | 1.2 | 13.7 | -6.5 | -23.9 | 8.2 | 4.0
O=C(CCl)c1cc2c3c(c1)CC(=O)N3CCC2 | 0.4 | -5.1 | 98.1* | 20.0 | 37.1 | 14.2
O=C(CSc1nc2ccccc2s1)N1CCN(C(=O)c2ccco2)CC1 | 3.8 | 16.8 | 98.6* | -3.4 | 15.0 | 4.3
COc1ccc(NC(=O)Cn2nnc(-c3ccccc3N)n2)cc1OC | 8.9 | 3.7 | -7.1 | 24.4 | 8.5 | -0.7
N#Cc1ccc(CSc2ccc(S(=O)(=O)N3CCCC3)cn2)cc1 | . | . | 92.6* | . | . | .
CC(C)c1ccc(C2CC(=O)N3CN(C)CSC3=C2C#N)cc1 (configuration not stated) | 8.4 | -15.0 | 11.2 | 12.2 | 18.4 | -2.9
SMILES | HSF1 inh | HSF1 activator | ALR inh | PHOSPHO1 inh | AI-2 QS modul | HCV core dimer
C[C@@H](NC(=O)C1(c2ccccc2)CCN(C(=O)OC(C)(C)C)CC1)C(=O)N[C@@H](C(=O)O)c1ccccc1 | 4.4 | -0.4 | -2.8 | 18.2 | 23.1 | 1.4
Cc1nnc(SCC(=O)Nc2ccc(F)cc2)n(N)c1=O | -2.5 | 12.9 | -30.3 | 42.7 | -5.7 | -14.8
CN(N=Nc1ccc([N+](=O)[O-])cc1)c1ccccc1 | 44.1 | 74.3* | -26.0 | -4.6 | 29.8 | 7.7
CC(=O)Nc1ccc(S(=O)(=O)N(C)CC(=O)OCC(=O)c2ccc3c(c2)NC(=O)CO3)cc1 | . | . | -3.3 | . | . | .
CCCCn1c(N)c(N(CC(C)C)C(=O)c2cccc(S(=O)(=O)N3CCCCCC3)c2)c(=O)[nH]c1=O | -6.3 | -2.6 | -8.0 | -29.3 | 17.4 | -11.6
Cn1cc(C(c2ccccc2OCC(=O)O)c2cn(C)c3ccccc23)c2ccccc21 | -5.4 | 8.5 | 98.8* | 24.7 | -4.6 | 17.9
CC(C)N=c1scc(-c2ccco2)n1/N=C/c1ccc(O)c(O)c1 | . | . | 98.6* | -76.1 | . | -1.9
COc1ccccc1N1CCN(CCN(C(=O)c2ccc(F)cc2)c2ccccn2)CC1 | . | . | 94.3* | . | . | -0.7
CCOc1ccc2[nH]c3c(NCCO)ncnc3c2c1 | 1.0 | 3.7 | 88.7* | -12.1 | 14.5 | .
COc1cc(C2c3cc4c(cc3OC(NCc3ccccc3)C2C)OCO4)cc(OC)c1OC (configuration not stated) | 33.8 | 33.8 | . | . | . | .
O=C(Cc1cccs1)NNC(=O)C12CC3CC(CC(C3)C1)C2 | -1.1 | -5.7 | -9.1 | 61.2* | 26.6 | -1.4
Cc1ccc(N2C(=O)C3C4C=CC(CC4)C3C2=O)cc1[N+](=O)[O-] (configuration not stated) | 1.1 | 2.8 | -10.4 | 19.3 | 19.0 | -1.0
S=C(NCc1ccc2c(c1)OCO2)NC1CCN(Cc2ccccc2)CC1 | -23.6 | -30.5 | -10.6 | 13.0 | 3.9 | -5.4
CC(NCc1ccccc1Cl)C(=O)Nc1ccc(C#N)cc1 (configuration not stated) | -3.3 | -5.5 | -15.4 | 8.2 | 20.9 | -0.7
CN1CCN(CCCNC(=O)c2ccc3c(c2)N(Cc2ccc(F)cc2)CCS3)CC1 | 0.8 | 8.2 | 98.9* | 30.7 | . | -7.5
COc1ccc(N(CC(=O)NCCSCc2ccccc2Cl)S(C)(=O)=O)cc1Cl | 1.6 | 28.7 | -1.6 | 23.9 | 16.5 | -1.3
CCOC(=O)c1ccc2[nH]c3c(c2c1)CCCC3 | 24.7 | 42.0 | 98.3* | 19.1 | 3.8 | -12.7
c1cc(CNc2ccc3c(c2)OCO3)ccn1 | -1.0 | 1.4 | 86.5* | -10.4 | 12.4 | -6.9
CN(C)c1ccc(CNC(=O)c2ccc(CNc3c(N4CCCCC4)c(=O)c3=O)cc2)cc1 | 29.6 | 60.5* | 98.1* | 8.6 | 3.9 | -2.1
CC(C)(Oc1ccc(Cl)cc1)C(=O)Nc1ccc2oc(=O)ccc2c1 | 6.6 | -7.4 | 4.0 | 52.7 | 6.3 | -2.8
COc1ccc(-n2c(C)cc(=O)[nH]c2=O)cc1 | -3.2 | 2.2 | -10.0 | 31.1 | 1.5 | -7.9
Nc1c(C(=O)NCc2ccco2)nnn1Cc1ccccc1 | -0.4 | 4.0 | -3.0 | 2.2 | 26.2 | -1.0
CCOc1ccc(C(C)=O)cc1COC(=O)CNC(=O)C12CC3CC(CC(C3)C1)C2 | . | . | -1.7 | . | . | .
CC1CSc2nc3sc4c(c3c(=O)n21)CCCC4 (configuration not stated) | 11.8 | 21.3 | -9.3 | 67.1* | -2.2 | -1.5
CCc1c(O)nc(SCC(=O)Nc2ccccc2C)[nH]c1=O | -6.8 | -19.2 | 99.1* | -3.7 | . | -4.0
